# Laboratory results reported in PMC4324418 (ACS Chemical Neuroscience, 2014).
# pIC50, pKi: −log10 of the molar value. Marks after values point to notes of the source that are not given here.
# Experiments:
# [1] = target: T1, rat M4 receptor (Rattus norvegicus, UniProt P08485); format: cell-based; conditions: maximum response as % of the Emax of ACh
# T1 sequence (P08485 1-478): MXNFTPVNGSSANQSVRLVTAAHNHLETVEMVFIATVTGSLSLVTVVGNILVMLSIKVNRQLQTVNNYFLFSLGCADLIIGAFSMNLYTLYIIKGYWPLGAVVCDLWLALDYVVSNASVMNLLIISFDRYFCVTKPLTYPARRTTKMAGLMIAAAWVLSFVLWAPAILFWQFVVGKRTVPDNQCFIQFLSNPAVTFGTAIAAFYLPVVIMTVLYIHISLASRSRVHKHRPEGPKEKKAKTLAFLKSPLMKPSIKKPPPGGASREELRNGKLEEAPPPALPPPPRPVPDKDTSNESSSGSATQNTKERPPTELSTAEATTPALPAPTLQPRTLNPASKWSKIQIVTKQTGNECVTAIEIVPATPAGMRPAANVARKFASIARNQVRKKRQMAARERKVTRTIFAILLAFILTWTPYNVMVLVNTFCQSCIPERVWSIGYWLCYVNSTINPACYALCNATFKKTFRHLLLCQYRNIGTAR
# [2] = system: rat M2 receptor; assay: Calcium mobilization, selectivity; format: cell-based
# Summary of the method: (§1)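 Cells were seeded at 15000/well in DMEM with 10% dialyzed FBS, 20 mM HEPES and 1 mM pyruvate, then cultured overnight at 37 °C/5% CO2. M2 and M4 lines were cotransfected with Gqi5. Cells were loaded with 1 μM Fluo-4AM (HBSS, 20 mM HEPES, 2.5 mM probenecid, pH 7.4) for 50 min at 37 °C. ACh was added 140 s after test compound. Calcium signal was expressed as % of the 10 μM ACh maximum.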
# [3] = system: rat M3 receptor; assay: Calcium mobilization, selectivity; format: cell-based
# Summary of the method: as §1
# [4] = system: human M3 receptor; assay: Calcium mobilization, selectivity; format: cell-based
# Summary of the method: as §1
# [5] = system: human M5 receptor; assay: Calcium mobilization, selectivity; format: cell-based
# Summary of the method: as §1
# [6] = target: T2, guinea pig adenosine transporter (Cavia porcellus, UniProt H0V4R7); assay: Cerep panel, displacement of [3H]NTBI binding
# T2 sequence (H0V4R7 1-461): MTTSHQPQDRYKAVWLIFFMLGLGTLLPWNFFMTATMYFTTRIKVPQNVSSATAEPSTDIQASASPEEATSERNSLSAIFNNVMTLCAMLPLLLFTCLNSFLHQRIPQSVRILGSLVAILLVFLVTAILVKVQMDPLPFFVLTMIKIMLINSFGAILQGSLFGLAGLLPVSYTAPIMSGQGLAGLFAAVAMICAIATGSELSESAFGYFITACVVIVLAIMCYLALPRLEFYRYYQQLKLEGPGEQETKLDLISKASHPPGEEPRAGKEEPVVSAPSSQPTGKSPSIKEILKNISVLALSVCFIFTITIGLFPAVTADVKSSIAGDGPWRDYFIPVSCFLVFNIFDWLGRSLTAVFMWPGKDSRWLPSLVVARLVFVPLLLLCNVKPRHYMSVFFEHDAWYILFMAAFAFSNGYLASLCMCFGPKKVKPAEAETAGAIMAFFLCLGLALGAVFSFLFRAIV
# [7] = target: T3, human adenosine transporter (Homo sapiens, UniProt Q99808); assay: [3H]adenosine uptake functional assay; format: cell-based
# T3 sequence (Q99808 1-456): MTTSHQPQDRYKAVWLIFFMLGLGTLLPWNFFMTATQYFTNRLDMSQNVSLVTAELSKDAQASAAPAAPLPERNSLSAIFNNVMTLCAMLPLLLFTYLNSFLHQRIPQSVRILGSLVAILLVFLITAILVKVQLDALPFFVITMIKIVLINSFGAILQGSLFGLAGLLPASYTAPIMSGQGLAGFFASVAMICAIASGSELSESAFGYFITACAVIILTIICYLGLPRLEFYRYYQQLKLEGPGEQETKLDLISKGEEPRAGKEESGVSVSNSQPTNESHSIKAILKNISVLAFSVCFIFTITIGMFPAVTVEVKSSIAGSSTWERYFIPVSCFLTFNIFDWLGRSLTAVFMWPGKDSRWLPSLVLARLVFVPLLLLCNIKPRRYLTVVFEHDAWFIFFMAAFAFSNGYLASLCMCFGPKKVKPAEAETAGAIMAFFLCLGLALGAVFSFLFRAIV
# [8] = Mouse plasma protein binding; format: in vitro ADME
# [9] = Mouse brain homogenate binding; format: in vitro ADME
# [10] = Amphetamine-induced hyperlocomotion in wild-type mice; format: in vivo, mouse; conditions: mouse, brain, ip, WT mice
# [11] = system: wild-type mice; assay: as above; format: in vivo, mouse; conditions: WT mice, amphetamine […] SC
# [12] = system: wild-type mice; assay: Touchscreen pairwise visual discrimination task, wild-type mice; format: in vivo, mouse
# Summary of the method: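 Mice aged 8–11 weeks were held at ~85% free-feeding weight, with water freely available. They were trained on touchscreen nosepoke discrimination (60 trials or 60 min) to ≥85% accuracy on 3 consecutive days. Next day: vehicle (10% Tween 80 IP) or test compound (3–30 mg/kg IP) 60 min pre-test, then saline or MK-801 (0.1–0.3 mg/kg IP) 30 min later. Mice were retested drug-free 24 h later. Analysis: ANOVA with Bonferroni tests.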
# [13] = in vivo; conditions: male, Sprague-Dawley, rat, po, 3 mg/kg, Tmax,p
# [14] = VU0467154 3.0 mg/kg IP + MK-801 0.30 mg/kg IP
# [15] = VU0467154 3.0 mg/kg IP + vehicle
# [16] = VU0467154 5.6 mg/kg IP + MK-801 0.30 mg/kg IP
# [17] = VU0467154 5.6 mg/kg IP + vehicle
# [18] = VU0467154 10.0 mg/kg IP + MK-801 0.30 mg/kg IP
# [19] = VU0467154 10.0 mg/kg IP + vehicle
# [20] = VU0467154 30.0 mg/kg IP + vehicle
smiles,measurement,setting,value
"Cc1nnc2sc(C(=O)NCc3ccc(S(=O)(=O)C(F)(F)F)cc3)c(N)c2c1C [VU0467154, 5-amino-3,4-dimethyl-N-(4-((trifluoromethyl)sulfonyl)benzyl)thieno[2,3-c]pyridazine-6-carboxamide]",%AChmax,[1],68%
same,potentiation of ACh response (calcium response),[2],lack of a calcium response
same,potentiation of ACh response (calcium response),[3],lack of a calcium response
same,potentiation of ACh response (calcium response),[4],lack of a calcium response
same,potentiation of ACh response (calcium response),[5],lack of a calcium response
same,pKi,[6],7.01
same,pIC50,[7],6.62
same,fraction unbound,[8],0.022
same,fraction unbound,[9],0.014
same,concentration at 2.5 h,"[10]; 0.3 mg/kg, mean Cbrain, 0.3 mg/kg IP, at 2.5 h postadministration",24 nM
same,concentration at 2.5 h,"[10]; 0.3 mg/kg, mean Cbrain,u, 0.3 mg/kg IP, 2.5 h, in vitro mouse fubrain 0.014",0.3 nM
same,concentration at 2.5 h,"[10]; 3 mg/kg, mean Cbrain, 3 mg/kg IP, at 2.5 h postadministration",157 nM
same,concentration at 2.5 h,"[10]; 3 mg/kg, mean Cbrain,u, 3 mg/kg IP, 2.5 h, in vitro mouse fubrain 0.014",2.2 nM
same,concentration at 2.5 h,"[10]; 10 mg/kg, mean Cbrain, 10 mg/kg IP, at 2.5 h postadministration",398 nM
same,concentration at 2.5 h,"[10]; 10 mg/kg, mean Cbrain,u, 10 mg/kg IP, 2.5 h, in vitro mouse fubrain 0.014",5.6 nM
same,concentration at 2.5 h,"[10]; 30 mg/kg, mean Cbrain,u, 30 mg/kg IP, 2.5 h, in vitro mouse fubrain 0.014",8.1 nM
same,mean reversal of AHL,[11]; 0.3 mg/kg IP,3.7%
same,mean reversal of AHL,[11]; 1 mg/kg IP,41.6%
same,mean reversal of AHL,[11]; 3 mg/kg IP,70.4%
same,mean reversal of AHL,[11]; 10 mg/kg IP,81.5%
same,mean reversal of AHL,[11]; 30 mg/kg IP,90.7%
same,animals that did not complete all 60 trials in the 60 min session,[12]; 3 mg/kg VU0467154 in combination with 0.3 mg/kg MK-801,14%
same,animals that did not complete all 60 trials in the 60 min session,[12]; 10 mg/kg VU0467154 alone,25%
same,animals that did not complete all 60 trials in the 60 min session,[12]; 30 mg/kg VU0467154 alone,33%
same,correct reward collection latency,[12]; [14],3.34 ± 2.06 s
same,correct touch latency,[12]; [14],18.14 ± 14.17 s
same,time to complete 60 trials,[12]; [14],1239 ± 397.7 ^d s
same,correct reward collection latency,[12]; [15],1.13 ± 0.07 s
same,correct touch latency,[12]; [15],2.01 ± 0.16 s
same,time to complete 60 trials,[12]; [15],1061 ± 130.2 s
same,correct reward collection latency,[12]; [16],1.23 ± 0.08 s
same,correct touch latency,[12]; [16],4.10 ± 0.63 s
same,time to complete 60 trials,[12]; [16],856 ± 58.4 s
same,correct reward collection latency,[12]; [17],2.09 ± 0.50 s
same,correct touch latency,[12]; [17],2.24 ± 0.36 s
same,time to complete 60 trials,[12]; [17],1256 ± 211.5 s
same,correct reward collection latency,[12]; [18],1.33 ± 0.08 s
same,correct touch latency,[12]; [18],6.39 ± 1.11 s
same,time to complete 60 trials,[12]; [18],1017 ± 89.1 s
same,correct reward collection latency,[12]; [19],9.24 ± 6.71 s
same,correct touch latency,[12]; [19],18.58 ± 8.50 s
same,time to complete 60 trials,[12]; [19],2171 ± 424.8 ^b s
same,correct reward collection latency,[12]; [20],2.82 ± 0.71 s
same,correct touch latency,[12]; [20],20.89 ± 4.17 s
same,time to complete 60 trials,[12]; [20],2557 ± 397.1 ^c s
same,Tmax,[13],~3 h
